Measurements taken from ChEMBL document CHEMBL2384977, “Synthesis and biological evaluation of novel styryl benzimidazole derivatives as probes for imaging of neurofibrillary tangles in Alzheimer's disease” (Bioorg Med Chem, 2013).
Calls of active or inactive are those of the source. No cut-off for these calls is given here.

Experiments:
[1] = target: T1, Amyloid-beta precursor protein (Homo sapiens, UniProt P05067); assay: Binding affinity to amyloid beta (1 to 42) (unknown origin) aggregates assessed as apparent dissociation constant after 30 mins by fluorescence spectroscopic analysis; conditions: read-out: Kd(app)
T1 sequence (P05067 whole entry): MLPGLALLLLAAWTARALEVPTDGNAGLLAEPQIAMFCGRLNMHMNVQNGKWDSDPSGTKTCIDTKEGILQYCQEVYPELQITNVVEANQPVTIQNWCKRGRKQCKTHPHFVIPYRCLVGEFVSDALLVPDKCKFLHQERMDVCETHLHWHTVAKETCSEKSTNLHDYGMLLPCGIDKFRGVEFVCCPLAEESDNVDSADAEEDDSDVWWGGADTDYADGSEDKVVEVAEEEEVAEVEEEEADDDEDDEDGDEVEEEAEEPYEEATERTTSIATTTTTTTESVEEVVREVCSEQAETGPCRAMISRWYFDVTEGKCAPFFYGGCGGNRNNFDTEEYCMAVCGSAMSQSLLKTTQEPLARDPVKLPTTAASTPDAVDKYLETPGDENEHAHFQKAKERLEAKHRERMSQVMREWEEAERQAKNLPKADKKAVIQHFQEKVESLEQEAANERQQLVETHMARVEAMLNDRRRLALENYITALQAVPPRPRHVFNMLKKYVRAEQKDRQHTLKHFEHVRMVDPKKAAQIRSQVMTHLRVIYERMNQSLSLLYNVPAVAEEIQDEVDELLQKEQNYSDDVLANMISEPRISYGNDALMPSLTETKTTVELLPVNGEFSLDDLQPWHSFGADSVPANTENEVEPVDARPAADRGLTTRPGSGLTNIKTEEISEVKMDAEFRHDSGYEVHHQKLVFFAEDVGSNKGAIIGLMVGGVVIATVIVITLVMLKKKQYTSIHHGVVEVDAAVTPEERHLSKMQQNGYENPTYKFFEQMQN
Summary of the method: (§1)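 Tau: human 441-aa tau expressed in E. coli, aggregated at 1 mg/mL in MES buffer pH 6.8 with 0.1 mg/mL heparin, 37 °C for 3 days with shaking. Abeta1-42 aggregated at 0.25 mg/mL in PBS pH 7.4, 37 °C for 42 h with shaking. Aggregates at final 10 µg/mL were incubated with ligand (final 0.02–10 µM) for 30 min at room temperature. Apparent Kd was taken from fluorescence saturation curves at ex 440 nm, em 510 nm (tau) or em 480 nm (Abeta). Mean ± SEM of six independent experiments.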

[2] = target: T2, Microtubule-associated protein tau (Homo sapiens, UniProt P10636); assay: Binding affinity to hyperphosphorylated tau protein in alzheimer disease patient brain by immunohistochemical staining analysis; conditions: tested as the 125I-labelled form
T2 sequence (P10636 whole entry): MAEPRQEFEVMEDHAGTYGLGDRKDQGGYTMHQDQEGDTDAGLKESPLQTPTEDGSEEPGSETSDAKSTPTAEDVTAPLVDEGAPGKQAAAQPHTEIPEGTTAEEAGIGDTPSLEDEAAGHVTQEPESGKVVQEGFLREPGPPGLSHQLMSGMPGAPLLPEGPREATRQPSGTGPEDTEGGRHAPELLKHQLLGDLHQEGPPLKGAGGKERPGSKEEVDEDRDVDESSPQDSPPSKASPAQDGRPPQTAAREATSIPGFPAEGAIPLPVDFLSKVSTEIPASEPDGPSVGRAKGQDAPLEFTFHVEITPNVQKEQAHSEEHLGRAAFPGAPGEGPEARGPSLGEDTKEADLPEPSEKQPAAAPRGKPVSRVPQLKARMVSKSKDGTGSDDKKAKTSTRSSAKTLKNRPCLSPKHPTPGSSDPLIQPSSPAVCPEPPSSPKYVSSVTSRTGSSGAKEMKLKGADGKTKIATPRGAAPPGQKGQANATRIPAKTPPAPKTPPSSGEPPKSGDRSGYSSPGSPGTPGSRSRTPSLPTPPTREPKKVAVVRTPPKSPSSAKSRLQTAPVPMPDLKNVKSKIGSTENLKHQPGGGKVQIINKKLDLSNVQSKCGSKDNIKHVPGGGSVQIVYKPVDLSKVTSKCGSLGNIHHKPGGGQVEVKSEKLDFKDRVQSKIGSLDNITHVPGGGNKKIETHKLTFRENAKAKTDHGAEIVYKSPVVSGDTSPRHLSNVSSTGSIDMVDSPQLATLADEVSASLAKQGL
Summary of the method: (§2)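 Autoradiography on 6-µm deparaffinized paraffin serial sections from an autopsy-confirmed AD case; control brain section also run. [125I]SBIM-3 (92.5 kBq/100 µL) for 1 h at room temperature, 50% EtOH for 2 h, water wash 30 s, then imaging plate exposure overnight. Labelling was compared with adjacent sections immunostained for phospho-tau (AT8) or Aβ1–42 (BC05).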

[3] = target: T2, Microtubule-associated protein tau; assay: Binding affinity to recombinant human tau (441 amino acid residues) aggregates expressed in Escherichia coli assessed as apparent dissociation constant after 30 mins by fluorescence spectroscopic analysis; conditions: read-out: Kd(app); summary of the method: as §1
[4] = target: T1, Amyloid-beta precursor protein; assay: Binding affinity to amyloid beta (1 to 42) in alzheimer disease patient brain by immunohistochemical staining analysis; conditions: tested as the 125I-labelled form; summary of the method: as §2
[5] = target: T2, Microtubule-associated protein tau; assay: Binding affinity to hyperphosphorylated tau protein in entorhinal cortex of alzheimer disease patient brain at 300 uM after 30 mins by fluorescence microscopic analysis; assay type: tissue-based
Summary of the method: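 Deparaffinized entorhinal cortex section from the same AD patient, incubated 30 min with ligand in 50% ethanol, then washed 30 s in ethanol. Imaged by fluorescence microscopy (excitation 450–490 nm, emission 510–560 nm). Spots were matched to Thioflavin S staining of the same patient's section.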

Homo sapiens = species on record: Homo sapiens; assay: Selectivity ratio of Kd(app) for amyloid beta (1 to 42) (unknown origin) aggregates to Kd(app) for recombinant human tau (441 amino acid residues) aggregates
Summary of the method: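 Human 441-aa tau, expressed in E. coli, was aggregated at 1 mg/mL (MES pH 6.8, 0.1 mg/mL heparin, 37 °C, 3 days, shaking). Aβ1–42 was aggregated at 0.25 mg/mL (PBS pH 7.4, 37 °C, 42 h). Aggregates were incubated 30 min at room temperature with ligand, and fluorescence read at ex 440 nm, em 510 nm (tau) or 480 nm (Aβ). Apparent Kd came from saturation curves over six independent experiments, and the ratio is Kd(Aβ)/Kd(tau).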

Brain = assay: Ratio of drug level in ddY mouse brain at 13.2 to 20.6 kBq, iv measured at 2 mins to drug level in ddY mouse brain at 13.2 to 20.6 kBq, iv measured at 60 mins; assay type: ADME, organism-based; conditions: in vivo
Summary of the method: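 Tail-vein injection of the 125I tracer (13.2–20.6 kBq, saline with ethanol) into male 5-week-old ddY mice. The ratio is brain uptake (%ID/g) at 2 min divided by brain uptake at 60 min, from groups of 5 animals.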

[6] = 1-Octanol-PBS buffer partition coefficient, log P of the compound at 0.37 MBq after 2 mins by gamma counting analysis; assay type: physicochemical

For `CN(C)c1ccc(/C=C/c2nc3ccc(I)cc3[nH]2)cc1`, the Kd [1] was 820 nM, the Activity [2] was “Active” and the Kd [3] was 300 nM. For the same compound, the Activity [4] was “Active”, the Activity [5] was “Active” and the Selectivity ratio (Homo sapiens) was 2.73.

With `CNc1ccc(/N=N/c2nc3ccc([125I])cc3s2)cc1` the Ratio (Brain) was 0.33.

For `Nc1ccc(/N=N/c2nc3ccc([125I])cc3s2)cc1`, the Ratio (Brain) was 0.3.

In the case of `CN(C)c1ccc(/N=N/c2nc3ccc([125I])cc3s2)cc1`, the Ratio (Brain) is reported as 0.33 and the logP at 2 min [6] is reported as 3.84.
